{"data": "Measurements of several laboratories", "target": "Serine/threonine-protein kinase 32C (STK32C, Homo sapiens, UniProt Q86UX6)", "note": "Each line is one published result; the experiments were not run side by side."}
{"Structure (SMILES)": "CN(c1nccc(-c2cnn3ncccc23)n1)C1CC1", "observed": "binding", "concentration": "1 µM", "remaining binding": "70%"}
{"Structure (SMILES)": "CN1CCN(c2cnc3c(C4CCN(C(=O)c5ccc(OC(F)(F)F)cc5N)CC4)ncnc3c2)CC1", "observed": "cell-free assay", "method": "competition with immobilised ligand", "concentration": "1 µM", "remaining binding": "100%"}
{"Structure (SMILES)": "Cc1cnn2ncc(-c3ccnc(N(C)C)n3)c2c1", "observed": "binding", "concentration": "1 µM", "remaining binding": "100%"}
{"Structure (SMILES)": "O=C(c1ccc(Nc2ncc(Cl)c(-c3ccc(Cl)s3)n2)cc1)N1CCC(N2CCCC2)CC1", "observed": "binding", "method": "competition with immobilised ligand", "concentration": "1 µM", "remaining binding": "100%"}
{"Structure (SMILES)": "CN(C)c1nccc(-c2cnn3ncccc23)n1", "observed": "binding", "concentration": "1 µM", "remaining binding": "100%"}
{"Structure (SMILES)": "O=C(NCCCN1CCOCC1)c1ccc(Nc2ncc(Cl)c(-c3ccc(Cl)s3)n2)cc1", "observed": "binding", "method": "competition with immobilised ligand", "concentration": "1 µM", "remaining binding": "100%"}
{"Structure (SMILES)": "C[C@@H]1CN(c2ccc3ncc(-c4ccc5[nH]nc(C6CC6)c5c4)n3n2)C[C@H](C)O1", "observed": "binding", "method": "competition with immobilised ligand", "concentration": "50 nM", "remaining binding": "85%"}
{"Structure (SMILES)": "CC1CCCN1c1nccc(-c2cnn3ncccc23)n1 (centres unmarked)", "observed": "binding", "concentration": "1 µM", "remaining binding": "100%"}
{"Structure (SMILES)": "C=CC(=O)N1CCC(C(=O)NCC(=O)N2CCN(c3nc(-c4cnc(N)nc4C(F)F)nc(N4CCOCC4)n3)CC2)CC1", "observed": "binding", "method": "competition with immobilised ligand", "concentration": "1 µM", "remaining binding": "99%"}
{"Structure (SMILES)": "COc1cnc(Nc2cccc(S(N)(=O)=O)c2)nc1N1CCN(c2ccccc2)CC1", "observed": "binding", "method": "competition with immobilised ligand", "concentration": "1 µM", "remaining binding": "100%"}
{"Structure (SMILES)": "CCN1CCN(Cc2ccc(C(=O)Nc3ccc(C)c(Oc4ccc5c(c4)CC(=O)N5)c3)cc2C(F)(F)F)CC1", "observed": "binding", "method": "competition with immobilised ligand", "concentration": "1 µM", "remaining binding": "100%"}
{"Structure (SMILES)": "N[C@@H]1CCN(c2nccc(-c3cnn4ncccc34)n2)C1", "observed": "binding", "concentration": "1 µM", "remaining binding": "99%"}
{"Structure (SMILES)": "CC1=C(C#N)C(c2ccc3c(c2)c(NC(=O)c2ccccc2C)nn3C)C(C#N)=C(C)N1", "observed": "cell-free assay", "method": "competition with immobilised ligand", "concentration": "1 µM", "remaining binding": "79%"}
{"Structure (SMILES)": "CN(C)c1ncc(F)c(-c2cnn3ncccc23)n1", "observed": "binding", "concentration": "1 µM", "remaining binding": "87%"}
{"Structure (SMILES)": "O=C(Nc1cnc(Oc2ccc(F)cc2)nc1)N1CCc2ncccc2[C@@H]1c1ccc(F)cc1", "observed": "cell-free assay", "method": "competition with immobilised ligand", "concentration": "1 µM", "remaining binding": "96%"}
{"Structure (SMILES)": "C[C@@H]1CCN(c2nccc(-c3cnn4ncccc34)n2)C1", "observed": "binding", "concentration": "1 µM", "remaining binding": "83%"}
{"Structure (SMILES)": "O=C(Nc1c[nH]nc1C(=O)NC1CCNCC1)c1cc(F)cc(F)c1", "observed": "binding", "method": "competition with immobilised ligand", "concentration": "1 µM", "remaining binding": "97%"}
{"Structure (SMILES)": "N#Cc1ccccc1CSc1nnc2c(n1)[nH]c1ccccc12", "observed": "binding", "method": "competition with immobilised ligand", "concentration": "10 µM", "remaining binding": "83%"}
{"Structure (SMILES)": "CS(=O)(=O)N1CCCC(NC(=O)[C@H](CCC2CCCCC2)NC(=O)c2ccc(CNc3ncnc4c3nnn4-c3ccccc3)cc2)C1 (some centres unmarked)", "observed": "cell-free assay", "method": "competition with immobilised ligand", "concentration": "0.1 µM", "remaining binding": "100%"}
{"Structure (SMILES)": "COc1ncc2cc3ccccc3nc2c1C#N", "observed": "cell-free assay", "method": "competition with immobilised ligand", "concentration": "5 µM", "remaining binding": "100%"}
{"Structure (SMILES)": "O=C(N[C@H]1CCCCC/C=C\\C2C[C@@]2(C(=O)O)NC(=O)[C@@H]2C[C@@H](Oc3ccncc3)CN2C1=O)OC1CCCC1 (some centres unmarked)", "observed": "binding", "method": "competition with immobilised ligand", "concentration": "1 µM", "remaining binding": "100%"}
{"Structure (SMILES)": "CNC(=O)[C@@H]1CC[C@@H](n2c(-c3ccc4cnccc4c3)nc3ccc(C(=O)NCc4cccc(C(N)=O)c4)cc32)C1", "observed": "binding", "method": "competition with immobilised ligand", "concentration": "1 µM", "remaining binding": "93%"}
{"Structure (SMILES)": "COc1cc(-c2cn(C3CCc4c(F)cccc4N(CC(F)(F)F)C3=O)nn2)ccc1-n1cnc(C)c1 (centres unmarked)", "observed": "cell-free assay", "method": "competition with immobilised ligand", "concentration": "1 µM", "remaining binding": "100%"}
{"Structure (SMILES)": "FC(F)(F)Oc1cccc(-c2cnc3ccc(-c4ccncc4)nn23)c1", "observed": "binding", "method": "competition with immobilised ligand", "concentration": "5 µM", "remaining binding": "89%"}
{"Structure (SMILES)": "O=C(NCc1ncc(C(F)(F)F)cc1Cl)c1ccc2c(c1)C1(CCS(=O)(=O)CC1)[C@@H](C1CC1)N2S(=O)(=O)c1ccc(F)cc1", "observed": "cell-free assay", "method": "competition with immobilised ligand", "concentration": "1 µM", "remaining binding": "100%"}
{"Structure (SMILES)": "O=C(c1ccc(Nc2ncc(Cl)c(-c3cc4ccccc4s3)n2)cc1)N1CCC(N2CCCC2)CC1", "observed": "binding", "method": "competition with immobilised ligand", "concentration": "1 µM", "remaining binding": "100%"}
